This is an account of results in PMC4899092 (Bioorganic & medicinal chemistry letters, 2016).

The IC50 is the concentration needed to halve the response being measured.

Experiment [1] concerns the target Pim1 (Homo sapiens, UniProt P11309). The experiment can be described thus: KINOMEscan primary screen binding. The settings on record: 10 μM; lower numbers indicate stronger hits. An outline of the steps: (§1)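 Test compound profiled as a single-concentration primary binding screen across a panel of 100 kinases by the KINOMEscan service, at 10 μM. Binding interactions were reported as % Ctrl, with lower values indicating stronger hits. A selectivity score, S(35), was also calculated across the panel.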

Experiment [2] relates to panel of 100 kinases. The experiment can be described thus: KINOMEscan selectivity over kinase panel. Type of experiment: binding. The following applies: KINOMEscan panel of 100 kinases, 10 μM.
The target in experiment [3] is Pim3 (Homo sapiens, UniProt Q86V86). The experiment can be described thus: KINOMEscan primary screen binding. The settings on record: 10 μM; lower numbers indicate stronger hits. The method, boiled down:
as §1

Experiment [4] has as its target CSNK1D (Homo sapiens, UniProt P48730). Nature of the experiment: KINOMEscan primary screen binding. The following applies: 10 μM; lower numbers indicate stronger hits. The method, boiled down:
as §1

In experiment [5] the test system is DU-145 cells. The experiment can be described thus: Growth inhibition of DU-145 prostate cancer cells. Type of experiment: cell-based. The following applies: read-out: IC50, growth inhibition of DU-145 cells; human prostate cancer cell line DU-145.

Sequence of Pim1 (P11309 whole entry): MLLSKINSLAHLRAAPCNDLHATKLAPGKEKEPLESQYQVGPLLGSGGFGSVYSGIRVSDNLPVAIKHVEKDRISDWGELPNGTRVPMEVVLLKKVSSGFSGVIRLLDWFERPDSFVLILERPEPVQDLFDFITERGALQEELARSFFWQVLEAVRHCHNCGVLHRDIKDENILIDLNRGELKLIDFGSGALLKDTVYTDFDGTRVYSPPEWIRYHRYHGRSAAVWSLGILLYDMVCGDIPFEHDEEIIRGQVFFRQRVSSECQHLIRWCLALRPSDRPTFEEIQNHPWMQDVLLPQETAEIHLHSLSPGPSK
Sequence of CSNK1D (P48730 whole entry): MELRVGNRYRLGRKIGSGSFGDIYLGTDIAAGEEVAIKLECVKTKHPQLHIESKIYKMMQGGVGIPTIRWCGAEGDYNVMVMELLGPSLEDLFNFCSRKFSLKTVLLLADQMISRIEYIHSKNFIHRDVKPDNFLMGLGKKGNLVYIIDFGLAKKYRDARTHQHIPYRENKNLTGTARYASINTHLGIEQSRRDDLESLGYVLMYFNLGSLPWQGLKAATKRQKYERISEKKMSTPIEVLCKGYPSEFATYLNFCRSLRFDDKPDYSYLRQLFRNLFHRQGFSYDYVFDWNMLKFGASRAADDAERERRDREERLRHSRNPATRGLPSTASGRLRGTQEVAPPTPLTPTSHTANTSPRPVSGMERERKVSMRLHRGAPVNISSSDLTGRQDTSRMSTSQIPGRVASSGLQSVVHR

For `O=C1C2=C(C(=O)c3c(O)ccc(O)c31)[C@@H](O)[C@@H](O)[C@@H](O)C2` [Compound 4], in experiment [1], the “% Ctrl Pim1” value is reported as 34 % control. The “selectivity score S(35)” value in experiment [2] is 0.022. The “% Ctrl Pim3” value in experiment [3] is 36 % control. For the same compound, in experiment [4], the “% Ctrl CSNK1D” value worked out at 30 % control.

With `CC(C)C(C)OC1CC(=O)CC2C(=O)c3c(O)ccc(O)c3C(=O)C12` (stereo not drawn) [Compound 7], the IC50 in experiment [5] stood at 3210 nM.

Take `CC(C)(C)OC1CC(O)CC2C(=O)c3c(O)ccc(O)c3C(=O)C12` (stereo not drawn) [Compound 9]: the IC50 in experiment [5] amounted to 2020 nM.
